The list is not random: actives were taken first. Their share in the collection is about 1.5%.
S100A4 inh HTS: blocks human S100A4 binding to myosin IIA peptide | S100A4/TAMRA-MyoIIA peptide fluorescence polarization | P26447 | hit rate 0.14% among 360,000 | inhibition, % at 10.7 µM;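 active = mean inhibition of at least 70% across replicates, with every replicate also reaching that level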
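Material: human S100A4 monomer with TAMRA-labelled myosin IIA peptide; buffer or medium: HEPES pH 7.2 with CaCl2, KCl, NaCl, DTT, Triton; compound dosing: one concentration per compound; schedule: 5 min incubation before reading; benchmarks: neutral control DMSO, positive control TFP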
INS-1E GSIS act: primary screen for activators of insulin secretion dependent on glucose, INS-1E cells, GLuc reporter luminescence | INS-1E GLuc reporter insulin secretion, 2-3 h | activation, % at 16.6 µM | hit rate 0.61% among 370,000;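 active = lowest replicate activation of at least 40%, so every replicate reaches that level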;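 note: 0% = median of neutral control wells and 100% = median of IBMX positive control wells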
RAD52 inh: blocks human RAD52 DNA annealing | recombinant RAD52 DNA annealing, FRET fluorescence | inhibition, % at 18.7 µM | hit rate 0.46% among 360,000 | AID 651710;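 active = every replicate showing at least 50% inhibition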
MLL AF4-AF9 inh: blocks AF4 peptide binding to human AF9; P42568; AlphaScreen, biotin-AF4 peptide binding to FLAG-AF9; inhibition, % at 10 µM; hit rate 0.47% among 350,000; AID 651704;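 active = every replicate reaching a set inhibition limit, whatever the replicate mean, cut at about 25% in these data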;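 note: 0% = plate neutral control median and 100% = total signal loss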
Target sequence (P42568 whole entry, looked up): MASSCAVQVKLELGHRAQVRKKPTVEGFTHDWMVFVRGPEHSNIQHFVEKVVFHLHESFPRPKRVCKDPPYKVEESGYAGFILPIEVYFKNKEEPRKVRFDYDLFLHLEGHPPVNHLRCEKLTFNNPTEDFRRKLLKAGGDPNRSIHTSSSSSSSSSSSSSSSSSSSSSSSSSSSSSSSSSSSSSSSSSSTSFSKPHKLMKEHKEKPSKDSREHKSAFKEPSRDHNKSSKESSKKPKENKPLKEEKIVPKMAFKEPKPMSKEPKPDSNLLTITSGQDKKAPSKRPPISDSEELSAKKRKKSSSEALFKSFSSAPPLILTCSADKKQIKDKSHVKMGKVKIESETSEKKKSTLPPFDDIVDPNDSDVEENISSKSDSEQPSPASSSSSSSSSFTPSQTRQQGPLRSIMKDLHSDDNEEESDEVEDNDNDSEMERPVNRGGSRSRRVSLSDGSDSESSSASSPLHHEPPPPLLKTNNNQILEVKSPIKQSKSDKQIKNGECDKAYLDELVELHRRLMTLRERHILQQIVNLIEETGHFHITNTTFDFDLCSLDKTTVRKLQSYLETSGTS
ERAP1 inh: inhibitors of human ERAP1 aminopeptidase; recombinant ERAP1, Leu-AMC fluorescence, 60 min; AID 652197; inhibition, % at 10.7 µM; Q9NZ08; hit rate 0.15% among 340,000;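 active = mean replicate inhibition of at least 30%, or all replicates individually reaching that 30% level; inactive = mean below 30% and not every replicate reaching it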;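 note: 0% = neutral control wells and 100% = L-leucinethiol positive control wells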
An asterisk follows results filed as active; · = no result given; ! = a repeat was not active.

SMILES	S100A4 inh HTS	INS-1E GSIS act	RAD52 inh	MLL AF4-AF9 inh	ERAP1 inh
O=C(c1ccccc1)c1cc2cc(Cl)ccc2[nH]1	-13.7	41.4*	-12.2	-1.4	-4.9
COc1ccc(/C=N/n2c(-c3ccco3)nc3ccccc3c2=O)cc1	-5.4	7.1	-7.6	·	-0.1
COc1ccc2c3c([nH]c2c1)[C@@H](CO)N(C(=O)CN(C)C)CC31CCN(CC2CCCCC2)CC1	·	34.1	·	12.4	·
C[C@H]1CN(C)C(=O)c2cc(N(C)C)ccc2O[C@H]1CN(C)C	·	-7.8	·	·	·
CCOc1cc(/C=C/c2nc3cc(C)c(C)cc3s2)ccc1OCC(=O)N1CCOCC1	-3.0	16.7	-45.3	5.0	36.5*
C[C@@H]1CN([C@H](C)CO)C(=O)c2cc(NS(=O)(=O)c3ccc(F)cc3)ccc2O[C@@H](C)CCCCO[C@H]1CN(C)Cc1ccc(Cl)c(Cl)c1	48.9	-25.2	-21.2	7.2	-1.9
C[C@H](CO)N1C[C@H](C)[C@@H](CN(C)Cc2ccc3c(c2)OCCN3C)OCc2ccccc2-c2c(n(C)c3ccccc23)C1=O	4.2	-6.9	24.4	30.8*	-3.3
COc1ccc(CCNC(=O)COC(=O)c2cncc(Br)c2)cc1OC	-0.5	55.8*	-4.0	-0.1	-2.3
CO[C@H]1CN(C)C(=O)c2ccc(NC(C)=O)cc2OC[C@@H](C)N(Cc2ccccc2C(=O)O)C[C@@H]1C	-5.2	4.1	-5.6	-1.3	-1.8
O=C(Nc1ccccc1NC(=O)NC1CCCCC1)NC1CCCCC1	·	-4.8	·	·	·
COCC(=O)N1C[C@@H](C)[C@@H](OC)CN(C)C(=O)c2cc(NC(=O)C3CCC3)ccc2OC[C@H]1C	-5.5	-0.9	9.9	-0.1	-3.6
CN=c1scc(-c2cccs2)n1/N=C/c1ccc(O)c(O)c1O	-6.0	-2.1	-11.0	39.5*	-2.8
COc1ccc(CCNC(=O)CNC(=O)c2ccc3c(c2)OCO3)cc1OC	0.9	36.0	-20.0	0.4	-0.8
Cc1cc(C)n(/C(=C\N(C)C)C(=O)c2cccc([N+](=O)[O-])c2)n1	4.4	-18.1	-3.2	50.6*	-3.0
C[C@@H]1CN([C@H](C)CO)C(=O)c2cc(N(C)C)ccc2O[C@@H](C)CCCCO[C@H]1CN(C)Cc1ccc(C(F)(F)F)cc1	5.8	-7.3	-4.2	32.8*	-1.1
O=[N+]([O-])c1cccc(-c2nnc3ccc4ccccc4n23)c1	·	55.1*	·	·	·
COc1ccc(CN(C)C[C@H]2Oc3c(NC(=O)Nc4ccc(C(F)(F)F)cc4)cccc3C(=O)N([C@H](C)CO)C[C@H]2C)cc1	-3.4	-16.7	4.8	9.5	-0.9
CC/C(=C\c1ccc(N(C)C)cc1)c1ccncc1	-37.0	1.5	-26.5	27.6*	1.7
COc1ccc(CNc2nn3c(-c4cccc(C(=O)N(C)C)c4)cnc3s2)cc1	-1.4	25.9	-7.1	-1.6	6.4
CNCCNC[C@H](Cc1cccc2ccccc12)NCCc1ccccc1	-0.2	28.9	29.0	12.7	0.2
COc1cccc(-c2cc(C(=O)Nc3cc(C)on3)no2)c1	·	72.8*	·	·	·
CCOC(=O)Cn1c(=NC(=O)c2cccs2)sc2cc(C(=O)OC)ccc21	·	89.6*	·	·	·
Cn1ccc2c(N3CCCC3)cc3c(c21)C1CCC3C1 (stereo not given)	-2.3	-14.8	-1.0	30.5*	·
CCC(=O)N=c1sc2cc([N+](=O)[O-])ccc2n1CCOC	·	5.8	·	·	·
Cc1cccc(OCc2nc(-c3ccc(-n4cccc4)cc3)no2)c1	-0.2	·	-4.7	-10.4	1.1
Cc1noc(C)c1S(=O)(=O)Nc1ccc2c(c1)C(=O)N([C@@H](C)CO)C[C@H](C)[C@H](CN(C)S(=O)(=O)c1ccc(F)cc1)OCCCC[C@H](C)O2	-7.9	-13.6	80.9*	1.4	2.3
COc1cccc(CN2C[C@@H]3N[C@H](C2)C3c2ccc(-c3ccccc3OC)cc2)c1 (stereo not given in full)	16.8	81.7*!	50.8*	13.0	2.5
Oc1[nH]c2ccccc2c1N=Nc1nc(Nc2ccccc2)nc(N2CCOCC2)n1	0.5	10.5	-11.1	1.7	70.2*
CCOC(=O)c1ccc2c(c1)sc(=NC(=O)c1ccco1)n2CCOC	·	64.7*	·	·	·
